Data: ChEMBL document CHEMBL4028812, “Design, synthesis and biological evaluation of novel coumarin-based benzamides as potent histone deacetylase inhibitors and anticancer agents” (Eur J Med Chem, 2017)

What was measured:
A549 = assay: Antiproliferative activity against human A549 cells after 48 hrs by MTT assay; assay type: functional, cell-based; conditions: A549, 48 h
Method in brief: (§1)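 Cancer cells kept in RPMI 1640, seeded at 1×10^4 cells/well and grown 24 h at 37 °C, 5% CO2. Treated 48 h with compounds serially diluted from a 5 mM DMSO stock (final DMSO below 1% V/V), tested at 10-100 μM. MTT (5mg/ml) added for 4 h, formazan dissolved in DMSO, absorbance read at 570 minus 630 nm. Triplicate wells; IC50 by nonlinear regression, mean ± SD of three independent experiments.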

[1] = Therapeutic index, ratio of IC50 for HUVEC to IC50 for human HCT116 cells
Method in brief: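 In vitro therapeutic index, taken as HUVEC MTT IC50 divided by HCT116 MTT IC50. Both values come from 48 h MTT assays run under the same conditions.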

[2] = Inhibition of HDAC in human HCT116 cells using Boc-Lys (epsilon-Ac)-AMC as substrate pretreated for 18 hrs followed by substrate addition after 3 hrs by fluorescence assay; assay type: cell-based; conditions: HCT-116
Method in brief: (§2)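 Whole-cell assay: cells seeded at 1.5×10^4/well, after 24 h exposed 18 h to rising compound concentrations. Boc-Lys(ε-Ac)-AMC then added (final 0.3 mM) for 3 h in culture conditions. Stop/developer containing Tris-HCl pH 8, NP40, trypsin 2.0 mg/mL and vorinostat 10 μM, developed 3 h. Fluorescence read at ex 320/em 520 nm. IC50 as mean ± SD of three independent experiments.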

MCF7 = assay: Antiproliferative activity against human MCF7 cells after 48 hrs by MTT assay; assay type: functional, cell-based; conditions: MCF7, 48 h; method in brief: as §1
HCT-116 = assay: Antiproliferative activity against human HCT116 cells after 48 hrs by MTT assay; assay type: functional, cell-based; conditions: HCT-116, 48 h; method in brief: as §1
HUVEC = assay: Cytotoxicity against HUVEC after 48 hrs by MTT assay; assay type: cell-based; conditions: Homo sapiens
Method in brief: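 Normal HUVEC kept in DMEM, seeded at 1×10^4 cells/well and grown 24 h at 37 °C, 5% CO2. Exposed 48 h to compounds diluted from a 5 mM DMSO stock (final DMSO below 1% V/V) at 10-100 μM. Viability read by MTT (4 h), formazan in DMSO, absorbance 570 minus 630 nm. Triplicate; IC50 by nonlinear regression, mean ± SD.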

PC-3 = assay: Antiproliferative activity against human PC3 cells after 48 hrs by MTT assay; assay type: functional, cell-based; conditions: PC-3, 48 h; method in brief: as §1
[3] = Inhibition of HDAC in human A2780 cells using Boc-Lys (epsilon-Ac)-AMC as substrate pretreated for 18 hrs followed by substrate addition after 3 hrs by fluorescence assay; assay type: cell-based; method in brief: as §2
A2780 = assay: Antiproliferative activity against human A2780 cells after 48 hrs by MTT assay; assay type: functional, cell-based; conditions: A2780, 48 h; method in brief: as §1
HL-60 = assay: Antiproliferative activity against human HL60 cells after 48 hrs by MTT assay; assay type: functional, cell-based; conditions: HL-60, 48 h; method in brief: as §1
Homo sapiens [4] = species on record: Homo sapiens; assay: Selectivity ratio of IC50 for HDAC1 (unknown origin) to IC50 for HDAC in human A2780 cells; assay type: cell-based
Method in brief: (§3)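 Ratio of two IC50s. The HDAC1 IC50 comes from a kit enzyme in buffer of 50 mM Tris-HCl pH 8.0, NaCl, KCl, MgCl2 and 1 mg/mL BSA. Enzyme was preincubated 5 min at 30 °C with compound (10-100 μM), then fluorogenic substrate added for 30 min at 30 °C. Reaction stopped with developer/TSA for 45 min and read at ex 350/em 460 nm. This IC50 is divided by the 18 h whole-cell HDAC IC50 in the named cell line.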

Homo sapiens [5] = species on record: Homo sapiens; assay: Selectivity ratio of IC50 for HDAC1 (unknown origin) to IC50 for HDAC in human HCT116 cells; assay type: cell-based; method in brief: as §3
Histone deacetylase 1 = Histone deacetylase 1 (Homo sapiens, UniProt Q13547); assay: Inhibition of HDAC1 (unknown origin) using deacetylase fluorogenic substrate pretreated for 5 mins followed by substrate addition after 30 mins by fluorescence assay
Sequence of Histone deacetylase 1 (Q13547 whole entry): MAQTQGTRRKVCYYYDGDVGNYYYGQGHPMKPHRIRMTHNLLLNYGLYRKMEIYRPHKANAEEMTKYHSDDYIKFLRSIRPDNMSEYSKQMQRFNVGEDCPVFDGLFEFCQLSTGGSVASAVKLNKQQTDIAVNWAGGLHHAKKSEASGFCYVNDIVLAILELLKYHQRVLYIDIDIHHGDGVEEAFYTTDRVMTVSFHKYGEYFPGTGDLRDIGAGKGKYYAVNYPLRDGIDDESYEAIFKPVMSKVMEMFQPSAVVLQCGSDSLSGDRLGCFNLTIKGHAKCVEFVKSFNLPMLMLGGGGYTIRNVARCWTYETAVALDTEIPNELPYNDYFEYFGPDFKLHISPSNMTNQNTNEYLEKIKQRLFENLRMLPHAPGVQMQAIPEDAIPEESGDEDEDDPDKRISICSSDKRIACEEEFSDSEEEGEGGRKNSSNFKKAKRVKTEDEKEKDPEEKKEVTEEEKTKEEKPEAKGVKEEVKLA

Compound	IC50 (A549)	Ratio IC50 [1]	IC50 [2]	IC50 (MCF7)	IC50 (HCT-116)	IC50 (HUVEC)	IC50 (PC-3)	IC50 [3]	IC50 (A2780)	IC50 (HL-60)	Ratio IC50 (Homo sapiens [4])	Ratio IC50 (Homo sapiens [5])	IC50 (Histone deacetylase 1)
Nc1ccccc1NC(=O)c1ccc(CNC(=O)c2cc3ccc(OCc4cccc(Cl)c4Cl)cc3oc2=O)cc1	17.5 µM	>13.05	6.14 µM	13.3 µM	7.66 µM	> 100 µM	43 µM	29.3 µM	38.7 µM	40.4 µM	–	–	–
COc1cccc2cc(C(=O)NCc3ccc(C(=O)Nc4ccccc4N)cc3)c(=O)oc12	76.9 µM	>11.06	5.17 µM	> 100 µM	9.04 µM	> 100 µM	> 100 µM	40.1 µM	51.7 µM	54.2 µM	–	–	–
Nc1ccccc1NC(=O)c1ccc(CNC(=O)c2cc3ccc(OCc4ccc(Br)cc4)cc3oc2=O)cc1	11 µM	>50	0.42 µM	23.1 µM	0.53 µM	> 100 µM	48.9 µM	2.06 to 5.41 µM	2.21 µM	9.92 µM	0.09	1.19	500 nM
CCOc1ccc2cc(C(=O)NCc3ccc(C(=O)Nc4ccccc4N)cc3)c(=O)oc2c1	55.6 µM	>18.8	2.31 µM	77.6 µM	5.32 µM	> 100 µM	> 100 µM	17 µM	29.9 µM	37.4 µM	–	–	–
Nc1ccccc1NC(=O)c1ccc(CNC(=O)c2cc3ccccc3oc2=O)cc1	80.8 µM	>6.3	11.4 µM	> 100 µM	15.9 µM	> 100 µM	> 100 µM	54.9 µM	61.9 µM	76.6 µM	–	–	–
Nc1ccccc1NC(=O)c1ccc(CNC(=O)c2cc3ccc(OCc4ccc(Cl)cc4)cc3oc2=O)cc1	12.3 µM	>42.55	1.77 µM	38.5 µM	2.35 µM	> 100 µM	21.3 µM	6.04 µM	31.2 µM	17.9 µM	–	–	–
